In the library only some 0.9% were active in any assay of this set; here they are far more common.
RGS4-Gao reg: human RGS4-Galphao interaction regulation; P09471; Multiplexed bead flow cytometry, RGS4-Galphao binding; actives lie on both sides; binding response (% of control), % at 10 µM; 220,000 compounds, 0.33% hits; AID 1415; in the data active = binding response below about 49% or above about 150%; inactive = in between;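 also: fluorescent Galphao activated with aluminum fluoride binding bead-coupled RGS4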
Target sequence (P09471 whole entry, looked up): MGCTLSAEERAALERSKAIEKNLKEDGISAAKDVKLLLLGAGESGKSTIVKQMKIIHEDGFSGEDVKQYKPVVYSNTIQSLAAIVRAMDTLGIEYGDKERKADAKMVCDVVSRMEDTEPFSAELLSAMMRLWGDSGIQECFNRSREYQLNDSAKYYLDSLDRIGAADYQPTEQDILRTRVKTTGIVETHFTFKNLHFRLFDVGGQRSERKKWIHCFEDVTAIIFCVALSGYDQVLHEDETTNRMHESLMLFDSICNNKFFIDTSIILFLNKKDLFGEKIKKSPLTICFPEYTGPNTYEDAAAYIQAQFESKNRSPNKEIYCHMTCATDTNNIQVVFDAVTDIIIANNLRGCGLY
RGS8-Gao: regulators of human RGS8-Galphao interaction | response (percent of control binding), % at 10 µM | P09471 | multiplexed bead flow cytometry, RGS8-Galphao binding; actives lie on both sides | 220,000 compounds, 0.34% hits; in the data active = response below about 60% or above about 140%; inactive = in between;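 also: Galphao activated as the GDP aluminium fluoride complex binding bead-coupled RGS8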
RGS16-Gao HTS: RGS16-Galphao interaction regulator (human) | bead-based flow cytometry RGS16-Galphao binding, fluorescence; actives lie on both sides | binding response (% of control), % at 10 µM | 220,000 compounds, 0.38% hits | AID 1441;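 also: Galphao activated by GDP with aluminum fluoride before binding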
ABCB1 block: blocks JC-1 efflux by human ABCB1 transporter | 190,000 compounds, 0.067% hits | inhibition, % at 6.6 µM | CCRF-Adr cells, flow cytometry; in the data active = inhibition above about 40%;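 also: 0% = vehicle and 100% = reference inhibitor; higher value means more JC-1 retained so stronger ABCB1 efflux block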
ABCG2 block: blocks JC-1 efflux by human ABCG2 transporter | Q9UNQ0 | IgMXP3 cells, flow cytometry | inhibition, % at 6.6 µM | 190,000 compounds, 0.1% hits | AID 1325;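 active = inhibition above 80%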;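 also: 0% = DMSO and 100% = nicardipine control wells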
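Test system: IgMXP3 (ABCG2) plus far-red-tagged CCRF-Adr (ABCB1) cells / Amount: 3 million cells/mL in well / Reagent: JC-1 transporter substrate / Timing: 10 min compound exposure, 25 °C / Signal: flow cytometry, 530 nm JC-1 signal / Read-out: percent efflux inhibition, scaled nicardipine 100% to DMSO 0% / Benchmarks: nicardipine as high control, DMSO as low control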
RGS7-Gao: modulates binding of RGS7 to human Galphao; Multiplexed bead flow cytometry; actives lie on both sides; 220,000 compounds, 0.35% hits; AID 1439; P09471; binding response (% of control), % at 10 µM; in the data active = binding response below about 49% or above about 150%; inconclusive = no clear call, values can overlap the other calls; inactive = in between;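 also: fluorescent Galphao held in activated GDP-AlF4 state binding bead-coupled RGS7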
RGS-Gao: modulates binding between human RGS4 and Galphao | 1,600 compounds, 99% hits | multiplexed bead flow cytometry, RGS–Galpha-o binding | RGS4–Galpha-o binding response, % at 10 µM | shares compounds with RGS16-Gao HTS;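 also: fluorescently labeled Galpha-o bound to GDP with aluminium fluoride binding biotinylated RGS beads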
Target sequence (P09471 whole entry, looked up): as above
Target sequence (P49798 whole entry, looked up): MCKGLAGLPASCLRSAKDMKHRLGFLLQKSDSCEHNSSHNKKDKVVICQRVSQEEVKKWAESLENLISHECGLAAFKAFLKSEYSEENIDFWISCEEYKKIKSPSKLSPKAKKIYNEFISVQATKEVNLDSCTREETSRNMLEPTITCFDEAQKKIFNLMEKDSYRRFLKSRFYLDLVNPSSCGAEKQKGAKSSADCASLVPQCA
Biotin-avidin: biotin-avidin bead binding disruption counter-screen. inhibition, % at 10 µM. 1,700 tested, under 10 active. shares compounds with RGS16-Gao HTS. streptavidin beads, fluorescein-biotin binding, flow cytometry;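 active = inhibition above 50%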;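 also: median green fluorescence of gated singlet beads compared with DMSO control wells; 0% = DMSO wells and 100% = complete loss of bead fluorescence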
RGS8-Gao single: confirmation of regulators of human RGS8-Galphao interaction; AID 1836; 1,700 compounds, 3% hits; bead-based flow cytometry RGS8-Galphao binding, fluorescence; actives lie on both sides; shares compounds with RGS16-Gao HTS; binding response (% of control), % at 10 µM; in the data active = binding response below about 72% or above about 130%; inactive = in between;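 also: Galphao activated as GDP AlF4 complex before binding bead RGS8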
RGS7-Gao single: RGS7-Galphao interaction regulation, single point confirmation; shares compounds with RGS16-Gao HTS; bead-based flow cytometry RGS7-Galphao binding; actives lie on both sides; response (percent of control binding), % at 10 µM; 1,700 compounds, 7.8% hits; in the data active = response below about 75% or above about 130%; inactive = in between;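 also: fluorescent Galphao activated with GDP and aluminum fluoride binding bead-coupled RGS7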
RGS16-Gao conf: RGS16-Galphao interaction regulation, single point confirmation; AID 1838; shares compounds with RGS16-Gao HTS; response (% of control binding), % at 10 µM; bead-based flow cytometry, RGS16-Galphao binding; actives lie on both sides; 1,700 compounds, 4% hits; in the data active = response below about 74% or above about 130%; inactive = in between;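 also: Galphao activated as the GDP aluminium fluoride complex binding bead-coupled RGS16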
RGS4-Gao confirm: confirmation of regulators of human RGS4-Galphao interaction; shares compounds with RGS16-Gao HTS; RGS4-Galphao binding, multiplexed bead flow cytometry; actives lie on both sides; binding response (% of control), % at 10 µM; 1,700 compounds, 4% hits; in the data active = binding response below about 74% or above about 130%; inactive = in between
RGS19-Gao single: RGS19-Galphao interaction regulation, single point confirmation | shares compounds with RGS16-Gao HTS | bead-based flow cytometry RGS19-Galphao binding; actives lie on both sides | response (percent of control binding), % at 10 µM | 1,700 compounds, 5% hits; in the data active = response below about 50% or above about 160%; inactive = in between;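 also: 100% = no compound control and 0% = blank background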
* marks the source's active call; other numbers are inactive results; [ ] = dose if it differs, or a comment. Unless noted, no rule for the calls is given here.

Results for Cc1ccc(-n2c(SCC(=O)NCCN3C(=O)CSC3=O)nnc2-c2ccccc2)cc1 ?
RGS4-Gao reg: 90; RGS8-Gao: 78; RGS16-Gao HTS: 18*; ABCB1 block: 0; ABCG2 block: 4; RGS7-Gao: 87; RGS-Gao: 90*; Biotin-avidin: 0; RGS8-Gao single: 100; RGS7-Gao single: 103; RGS16-Gao conf: 100; RGS4-Gao confirm: 102; RGS19-Gao single: 94

What do the screens show for `Cc1cc([N+](=O)[O-])c2c(c1C)C1C=CCC1C(c1ccccn1)N2` (configuration not stated)?
RGS4-Gao reg: 97; RGS8-Gao: 104; RGS16-Gao HTS: 103; ABCB1 block: 1; ABCG2 block: 2; RGS7-Gao: 101

Results for O=C1CCCC2=C1C(c1ccccc1O)C1=C(CCCC1=O)O2 ?
RGS4-Gao reg: 113; RGS8-Gao: 141*[activator]; RGS16-Gao HTS: 259; ABCB1 block: 0; ABCG2 block: -1; RGS7-Gao: 110; RGS-Gao: 113*; Biotin-avidin: 0; RGS8-Gao single: 100; RGS7-Gao single: 102; RGS16-Gao conf: 102; RGS4-Gao confirm: 101; RGS19-Gao single: 96

Results for CCCCN1C(=O)C(NC(=O)CC(C)C)(C(F)(F)F)C2=C1CC(C)(C)CC2=O (configuration not stated) ?
RGS4-Gao reg: 102; RGS8-Gao: 101; RGS16-Gao HTS: 103; ABCB1 block: 1; ABCG2 block: 1; RGS7-Gao: 100

Results for O=C(Cc1ccc(Br)cc1)OCC(=O)c1ccc2c(c1)OCCO2 ?
RGS4-Gao reg: 47*; RGS8-Gao: 54*; RGS16-Gao HTS: 39; ABCB1 block: 0; ABCG2 block: 1; RGS7-Gao: 42*; Biotin-avidin: 0; RGS8-Gao single: 101; RGS7-Gao single: 93; RGS16-Gao conf: 97; RGS4-Gao confirm: 98; RGS19-Gao single: 92

How did Cc1ccnc2nc(C(=O)OCC(=O)NC(=O)NCc3ccco3)nn12 do in these assays?
RGS4-Gao reg: 95; RGS8-Gao: 98; RGS16-Gao HTS: 94; ABCB1 block: 0; ABCG2 block: 2; RGS7-Gao: inconclusive

Results for COCCNC(=O)c1ccccc1NC(=O)c1ccccc1SC ?
RGS4-Gao reg: 98; RGS8-Gao: 97; RGS16-Gao HTS: 97; ABCB1 block: 0; ABCG2 block: 1; RGS7-Gao: 98

How did CCN(CC)c1nc(N)nc(N(c2ccccc2)c2ccccc2)n1 do in these assays?
RGS4-Gao reg: 105; RGS8-Gao: 99; RGS16-Gao HTS: 103; ABCB1 block: 1; ABCG2 block: 2; RGS7-Gao: 155*[activator]; RGS-Gao: 105*; Biotin-avidin: 0; RGS8-Gao single: 97; RGS7-Gao single: 63*; RGS16-Gao conf: 89; RGS4-Gao confirm: 73*; RGS19-Gao single: 74

Results for O=C(CSc1nc2ncc(Cl)cc2[nH]1)NCC(=O)Nc1ccc(F)c(F)c1F ?
RGS4-Gao reg: 99; RGS8-Gao: 100; RGS16-Gao HTS: 99; RGS7-Gao: inconclusive

How did COCCNC(=O)CSc1nc2scc(-c3ccccc3)c2c(=O)[nH]1 do in these assays?
RGS4-Gao reg: 102; RGS8-Gao: 101; RGS16-Gao HTS: 103; RGS7-Gao: inconclusive

How did CCCn1c(N)c(C(=O)CSc2nc3ccccc3c(=O)n2Cc2ccccc2)c(=O)[nH]c1=O do in these assays?
RGS4-Gao reg: 227*[activator]; RGS8-Gao: 112; RGS16-Gao HTS: 354; ABCB1 block: 1; ABCG2 block: 1; RGS7-Gao: 158*[activator]; Biotin-avidin: 2; RGS8-Gao single: 89; RGS7-Gao single: 65*; RGS16-Gao conf: 78; RGS4-Gao confirm: 78; RGS19-Gao single: 48*

What do the screens show for `Cn1cccc1/C=C1\SC(=O)N(CC(=O)Nc2ccc(Cl)cc2)C1=O`?
RGS4-Gao reg: 102; RGS8-Gao: 98; RGS16-Gao HTS: 98; ABCB1 block: 0; ABCG2 block: 2; RGS7-Gao: 100

How did CC(=O)Nc1ccc(NC(=S)Nc2ccc(F)cc2)cc1 do in these assays?
RGS4-Gao reg: 98; RGS8-Gao: 102; RGS16-Gao HTS: 102; ABCB1 block: -1; ABCG2 block: -1; RGS7-Gao: inconclusive

What do the screens show for `Cc1ccc(-n2c(N)c(C(=O)Nc3c(C)n(C)n(-c4ccccc4)c3=O)c3nc4ccccc4nc32)cc1C`?
RGS4-Gao reg: 96; RGS8-Gao: 99; RGS16-Gao HTS: 106; ABCB1 block: 3; ABCG2 block: 25; RGS7-Gao: 96

What do the screens show for `O=C(Cc1ccc(Br)cc1)N(Cc1ccccc1)c1ccccn1`?
RGS4-Gao reg: 112; RGS8-Gao: 103; RGS16-Gao HTS: 107; ABCB1 block: 1; ABCG2 block: 4; RGS7-Gao: 151*[activator]; RGS-Gao: 112*; Biotin-avidin: 2; RGS8-Gao single: 98; RGS7-Gao single: 94; RGS16-Gao conf: 99; RGS4-Gao confirm: 98; RGS19-Gao single: 145

Source: PubChem BioAssay (NMMLSC)
